The values that follow come from ChEMBL document CHEMBL4266062, “Discovery of JND3229 as a New EGFRC797S Mutant Inhibitor with In Vivo Monodrug Efficacy” (ACS Med Chem Lett, 2018).

Activity calls are given as the source filed them. No cut-off for these calls is given here.

The subject of series [1] is BaF3. Description: Antiproliferative activity against mouse BAF3 cells harboring EGFR 19D/T790M/C797S mutant after 72 hrs by resazurin dye based assay. The class given is functional, cell-based. The note with it: BaF3, 72 h.
The subject of series [2] is NCI-H1975. Nature of the series: Antiproliferative activity against human NCI-H1975 cells harboring EGFR L858R/T790M mutant after 72 hrs by resazurin dye based assay. It is filed as functional, cell-based. The settings on record: NCI-H1975, 72 h.
In series [3] the test system is BaF3. Nature of the series: Antiproliferative activity against mouse BAF3 cells harboring EGFR L858R/T790M/C797S mutant after 72 hrs by resazurin dye based assay. It is filed as functional, cell-based. The settings on record: BaF3, 72 h.
In series [4] the test system is BaF3. Description: Antitumor activity against mouse BAF3 cells harboring EGFR 19D/T790M/C797S mutant implanted in Balb/c mouse assessed as tumor growth inhibition at 10 mg/kg, ip administered twice daily for 10 days relative to control. It is filed as functional. The settings on record: 240 h, read-out: TGI. Summed up: (§1)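 BALB/c mice with established BaF3-EGFR19D/T790M/C797S xenografts (n = 6); 10 mg/kg in 0.5% HPMC ip twice daily for 10 days versus vehicle. Relative tumor volume and body weight recorded every 2–3 days. TGI taken on the final treatment day versus control; Student's t test.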

Series [5] has as its system A-431. Description: Antiproliferative activity against human A431 cells harboring wild type EGFR after 72 hrs by resazurin dye based assay. It is filed as functional, cell-based. The note with it: A-431, 72 h.
Series [6] concerns Mus musculus. Description: Toxicity in Balb/c mouse implanted with mouse BAF3-EGFR 19D/T790M/C797S mutant cells assessed as change in body weight at 10 mg/kg, ip administered twice daily for 10 days measured every 2 to 3 days during compound dosing. The settings on record: in vivo. It is filed as organism-based. Summed up:
as §1

For series [7], the system named is Epidermal growth factor receptor (Homo sapiens), P00533 [UNDEFINED MUTATION]. Description: Inhibition of EGFR 19D/T790M/C797S mutant (unknown origin) expressed in mouse BAF3 cells assessed as reduction in EGF-induced receptor phosphorylation preincubated for 2 hrs followed by EGF stimulation for 15 mins by Western blot analysis. The class given is cell-based. Summed up: (§2)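 BaF3 cells stably transfected with the mutant EGFR were treated for 2 h across a range of compound concentrations, then stimulated with EGF for 15 min. Cell lysates were collected, and EGFR phosphorylation was read out by Western blot.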

Series [8] relates to Epidermal growth factor receptor (Homo sapiens), P00533 [L858R,T790M,C797S]. Description: Inhibition of EGFR T790M/L858R/C797S mutant (unknown origin) expressed in mouse BAF3 cells assessed as reduction in EGF-induced receptor phosphorylation preincubated for 2 hrs followed by EGF stimulation for 15 mins by Western blot analysis. The class given is cell-based. Summed up: as §2

Series [9] relates to Mus musculus. Nature of the series: In vivo inhibition of EGFR phosphorylation in tumor of Balb/c mouse implanted with mouse BAF3-EGFR 19D/T790M/C797S mutant cells at 10 mg/kg, ip administered twice daily for 10 days by H and E staining based IHC analysis. It is filed as functional, organism-based. Summed up: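 Xenograft tumor sections taken from the 10 mg/kg ip twice-daily treated mice and controls. Sections stained with H&E and anti-p-EGFR antibody. p-EGFR labeling quantified as relative integrated optical density; Student's t test versus control.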

Series [10] concerns BaF3. Description: Antitumor activity against mouse BAF3 cells harboring EGFR 19D/T790M/C797S mutant implanted in Balb/c mouse assessed as tumor growth inhibition at 60 mg/kg, po administered once daily via gavage for 10 days co-treated with cetuximab once every other day relative to control. The settings on record: 240 h, read-out: TGI. The class given is functional. Summed up:
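Same BaF3-EGFR19D/T790M/C797S xenograft in BALB/c mice (n = 6). Positive-control regimen: 60 mg/kg in 10% NMP/90% PEG300 by oral gavage once daily, plus cetuximab 1 mg/kg in 0.9% NaCl/water ip every other day. Relative tumor volume measured every 2–3 days. TGI taken on the final treatment day versus control; Student's t test.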

Series [11] concerns the target Epidermal growth factor receptor (Homo sapiens, UniProt P00533, L858R/T790M). Description: Inhibition of recombinant human EGFR T790M/L858R double mutant using poly (Glu,Tyr) 4:1 as substrate after 1 hr by ELISA.
Series [12] has as its target Epidermal growth factor receptor (Homo sapiens, UniProt P00533, C797S/L858R/T790M). Nature of the series: Inhibition of recombinant human C-terminal His-tagged/N-terminal GST-tagged EGFR (668 to 1210 residues) T790M/L858R/C797S mutant using poly (Glu,Tyr) 4:1 as substrate after 1 hr by ELISA.

Epidermal growth factor receptor (Homo sapiens, UniProt P00533, C797S/L858R/T790M), sequence (P00533 25-1210 T790M/C797S/L858R limits assumed): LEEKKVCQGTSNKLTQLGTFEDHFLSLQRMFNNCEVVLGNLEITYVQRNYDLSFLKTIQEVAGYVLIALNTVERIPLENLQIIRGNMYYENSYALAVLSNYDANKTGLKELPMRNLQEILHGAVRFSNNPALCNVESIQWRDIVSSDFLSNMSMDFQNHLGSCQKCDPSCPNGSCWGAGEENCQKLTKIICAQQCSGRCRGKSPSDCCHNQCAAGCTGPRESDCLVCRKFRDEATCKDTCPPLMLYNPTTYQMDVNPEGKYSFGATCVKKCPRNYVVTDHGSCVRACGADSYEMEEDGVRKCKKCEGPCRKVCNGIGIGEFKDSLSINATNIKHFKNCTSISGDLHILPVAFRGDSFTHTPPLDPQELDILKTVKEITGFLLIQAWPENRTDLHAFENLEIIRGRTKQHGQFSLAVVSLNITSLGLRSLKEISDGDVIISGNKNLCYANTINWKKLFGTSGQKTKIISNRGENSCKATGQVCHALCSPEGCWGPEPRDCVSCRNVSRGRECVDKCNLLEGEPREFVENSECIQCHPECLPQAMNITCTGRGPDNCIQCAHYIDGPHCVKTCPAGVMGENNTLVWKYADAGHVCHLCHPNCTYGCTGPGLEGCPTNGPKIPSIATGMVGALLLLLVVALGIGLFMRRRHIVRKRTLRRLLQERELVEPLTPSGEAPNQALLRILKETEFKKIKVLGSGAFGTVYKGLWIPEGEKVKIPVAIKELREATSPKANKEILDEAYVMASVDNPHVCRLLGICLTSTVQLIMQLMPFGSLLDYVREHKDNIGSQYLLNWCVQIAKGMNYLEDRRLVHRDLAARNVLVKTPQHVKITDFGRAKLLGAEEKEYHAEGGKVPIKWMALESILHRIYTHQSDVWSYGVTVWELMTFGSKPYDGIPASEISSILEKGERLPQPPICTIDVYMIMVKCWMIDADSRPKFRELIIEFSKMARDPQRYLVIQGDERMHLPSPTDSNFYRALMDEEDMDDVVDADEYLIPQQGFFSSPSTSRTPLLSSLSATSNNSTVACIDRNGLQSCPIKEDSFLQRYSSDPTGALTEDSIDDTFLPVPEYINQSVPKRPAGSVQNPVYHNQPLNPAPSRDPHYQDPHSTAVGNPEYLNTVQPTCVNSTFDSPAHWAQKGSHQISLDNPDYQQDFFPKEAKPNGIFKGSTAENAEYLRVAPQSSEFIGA
Epidermal growth factor receptor (Homo sapiens), P00533 [L858R,T790M,C797S], sequence (P00533 whole entry T790M/C797S/L858R): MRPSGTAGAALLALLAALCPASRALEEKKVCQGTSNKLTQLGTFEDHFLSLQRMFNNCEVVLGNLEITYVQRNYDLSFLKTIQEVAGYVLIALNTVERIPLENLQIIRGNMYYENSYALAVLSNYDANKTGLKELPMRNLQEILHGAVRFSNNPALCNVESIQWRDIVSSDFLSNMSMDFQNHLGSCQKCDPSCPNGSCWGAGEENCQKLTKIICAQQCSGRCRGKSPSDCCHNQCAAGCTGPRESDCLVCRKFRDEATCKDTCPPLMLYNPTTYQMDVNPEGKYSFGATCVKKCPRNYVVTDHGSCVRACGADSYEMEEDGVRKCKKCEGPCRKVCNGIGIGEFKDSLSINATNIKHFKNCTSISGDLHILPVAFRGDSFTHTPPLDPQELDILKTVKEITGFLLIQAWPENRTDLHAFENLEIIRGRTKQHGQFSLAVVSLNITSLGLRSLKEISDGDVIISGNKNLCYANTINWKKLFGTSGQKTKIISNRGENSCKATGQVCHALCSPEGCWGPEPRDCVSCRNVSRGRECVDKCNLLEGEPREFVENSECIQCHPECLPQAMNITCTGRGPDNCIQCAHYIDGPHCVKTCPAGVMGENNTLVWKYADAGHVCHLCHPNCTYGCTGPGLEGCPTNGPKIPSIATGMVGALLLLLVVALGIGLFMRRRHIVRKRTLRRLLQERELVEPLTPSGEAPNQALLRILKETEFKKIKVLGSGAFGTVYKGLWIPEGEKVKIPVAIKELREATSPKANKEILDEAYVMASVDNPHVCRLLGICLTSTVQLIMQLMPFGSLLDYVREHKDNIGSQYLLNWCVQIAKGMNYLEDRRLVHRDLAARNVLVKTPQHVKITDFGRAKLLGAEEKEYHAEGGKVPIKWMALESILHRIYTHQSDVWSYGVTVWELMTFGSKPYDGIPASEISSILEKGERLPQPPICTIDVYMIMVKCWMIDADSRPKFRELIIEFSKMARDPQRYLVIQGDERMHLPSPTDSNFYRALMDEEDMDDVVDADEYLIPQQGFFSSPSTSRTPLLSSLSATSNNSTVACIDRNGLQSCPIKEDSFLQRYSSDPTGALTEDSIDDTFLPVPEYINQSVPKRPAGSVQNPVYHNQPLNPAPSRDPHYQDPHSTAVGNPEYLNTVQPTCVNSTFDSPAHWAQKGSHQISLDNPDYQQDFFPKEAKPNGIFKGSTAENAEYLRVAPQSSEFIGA
Epidermal growth factor receptor (Homo sapiens, UniProt P00533, L858R/T790M), sequence (P00533 25-1210 T790M/L858R limits assumed): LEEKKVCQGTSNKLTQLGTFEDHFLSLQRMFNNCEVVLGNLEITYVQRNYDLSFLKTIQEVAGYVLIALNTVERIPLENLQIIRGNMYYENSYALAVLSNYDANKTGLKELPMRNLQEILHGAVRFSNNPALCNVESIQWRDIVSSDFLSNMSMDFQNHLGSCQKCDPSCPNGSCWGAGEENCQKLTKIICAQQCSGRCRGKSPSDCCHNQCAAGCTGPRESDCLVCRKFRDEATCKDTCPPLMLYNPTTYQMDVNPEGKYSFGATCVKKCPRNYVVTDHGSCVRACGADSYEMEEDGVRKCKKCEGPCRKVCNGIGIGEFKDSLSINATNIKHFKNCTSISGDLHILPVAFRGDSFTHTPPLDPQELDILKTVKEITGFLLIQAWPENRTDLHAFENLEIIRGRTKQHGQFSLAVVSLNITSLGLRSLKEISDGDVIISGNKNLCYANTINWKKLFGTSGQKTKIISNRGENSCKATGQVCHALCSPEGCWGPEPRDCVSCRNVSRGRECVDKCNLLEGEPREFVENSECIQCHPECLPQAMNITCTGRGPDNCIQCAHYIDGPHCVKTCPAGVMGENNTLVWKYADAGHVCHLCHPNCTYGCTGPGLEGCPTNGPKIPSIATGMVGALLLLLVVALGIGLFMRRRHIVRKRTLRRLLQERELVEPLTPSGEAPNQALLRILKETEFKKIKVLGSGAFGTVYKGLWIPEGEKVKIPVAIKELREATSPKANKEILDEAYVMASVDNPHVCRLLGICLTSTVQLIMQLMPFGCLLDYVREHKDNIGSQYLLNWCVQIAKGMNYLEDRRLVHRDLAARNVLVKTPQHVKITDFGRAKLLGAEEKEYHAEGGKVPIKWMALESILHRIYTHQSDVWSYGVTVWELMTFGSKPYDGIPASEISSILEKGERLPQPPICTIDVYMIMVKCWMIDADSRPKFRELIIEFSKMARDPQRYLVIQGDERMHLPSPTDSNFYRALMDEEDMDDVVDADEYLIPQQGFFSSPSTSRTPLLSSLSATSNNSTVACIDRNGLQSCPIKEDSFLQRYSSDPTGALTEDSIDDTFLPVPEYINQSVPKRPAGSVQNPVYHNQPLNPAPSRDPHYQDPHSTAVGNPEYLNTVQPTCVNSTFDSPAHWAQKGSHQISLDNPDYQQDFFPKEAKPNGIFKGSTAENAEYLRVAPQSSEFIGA
Epidermal growth factor receptor (Homo sapiens), P00533 [UNDEFINED MUTATION], sequence (P00533 whole entry, looked up, stated change not applied): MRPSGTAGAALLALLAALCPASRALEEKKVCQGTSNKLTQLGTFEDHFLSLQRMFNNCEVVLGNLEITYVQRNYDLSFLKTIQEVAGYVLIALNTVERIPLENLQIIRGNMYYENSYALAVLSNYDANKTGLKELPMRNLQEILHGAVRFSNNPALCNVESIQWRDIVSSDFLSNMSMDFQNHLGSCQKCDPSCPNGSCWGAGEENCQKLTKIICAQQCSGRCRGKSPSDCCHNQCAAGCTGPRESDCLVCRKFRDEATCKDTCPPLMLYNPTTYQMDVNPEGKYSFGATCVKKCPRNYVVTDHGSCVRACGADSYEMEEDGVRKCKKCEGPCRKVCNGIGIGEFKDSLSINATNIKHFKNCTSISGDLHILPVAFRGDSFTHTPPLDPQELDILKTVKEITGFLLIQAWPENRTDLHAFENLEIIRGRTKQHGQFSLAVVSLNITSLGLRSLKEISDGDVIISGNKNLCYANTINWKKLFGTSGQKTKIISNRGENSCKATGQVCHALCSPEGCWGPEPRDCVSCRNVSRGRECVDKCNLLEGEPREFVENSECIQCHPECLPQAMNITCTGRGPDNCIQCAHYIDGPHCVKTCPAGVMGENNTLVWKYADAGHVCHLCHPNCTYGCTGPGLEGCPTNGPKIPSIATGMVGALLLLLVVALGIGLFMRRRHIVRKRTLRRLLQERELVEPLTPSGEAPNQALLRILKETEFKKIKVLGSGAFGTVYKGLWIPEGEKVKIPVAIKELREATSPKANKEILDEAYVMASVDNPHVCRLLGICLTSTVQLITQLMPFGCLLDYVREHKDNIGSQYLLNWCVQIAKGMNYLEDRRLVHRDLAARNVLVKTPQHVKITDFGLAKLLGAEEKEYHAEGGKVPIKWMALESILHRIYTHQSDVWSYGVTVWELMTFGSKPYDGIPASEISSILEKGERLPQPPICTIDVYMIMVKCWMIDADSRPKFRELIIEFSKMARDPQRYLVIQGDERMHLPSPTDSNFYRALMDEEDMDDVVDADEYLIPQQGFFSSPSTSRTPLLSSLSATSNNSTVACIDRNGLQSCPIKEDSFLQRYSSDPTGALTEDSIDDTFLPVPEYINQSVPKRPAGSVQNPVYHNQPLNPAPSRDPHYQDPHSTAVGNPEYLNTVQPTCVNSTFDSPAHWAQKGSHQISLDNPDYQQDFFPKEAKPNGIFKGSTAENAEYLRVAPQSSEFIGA

Take `COc1cc(N2CCC(N3CCN(C)CC3)CC2)ccc1Nc1ncc(Cl)c(Nc2ccccc2P(C)(C)=O)n1` [BRIGATINIB]: the IC50 worked out at 260 nM in series [1], 1090 nM in series [2] and 420 nM in [3].
Take `CCC(=O)N[C@H]1CC[C@H](N2C(=O)N(c3ccccc3Cl)Cc3cnc(Nc4ccc(N5CCN(C)CC5)c(C)c4)nc32)CC1`: in series [4], the inhibition in vivo at 10 mg/kg stood at 42.2%. Also, the IC50 in series [1] came out at 320 nM; in series [5], 270 nM; in [2], 310 nM; in series [3], 510 nM. For the same compound, in series [6], the Activity result is reported as “Non-Toxic”. Also, the inhibition result in series [7] and in series [8] was “Dose-dependent effect” each time. The inhibition entry in series [9] was “Active”.
Regarding `O=C(Nc1nccs1)C(c1cc(F)ccc1O)N1Cc2ccccc2C1=O` (centres undefined), the inhibition in vivo at 60 mg/kg in series [10] is 22.3%.
As to `C=CC(=O)Nc1cc(Nc2nccc(-c3cn(C)c4ccccc34)n2)c(OC)cc1N(C)CCN(C)C` [OSIMERTINIB], the IC50 in series [1] was found to be 4610 nM; in series [5], […]; in [2], […]; in series [3], 5150 nM.
`N#Cc1ccc(O)c(-c2nc(NCc3cnccn3)c3ccccc3n2)c1`: the IC50 is 367 nM in [11] and 85.2 nM in [12].
